# Key:
# Type in all cases: functional
# Escherichia coli [1] = test: Antimicrobial activity against Escherichia coli isolate 1679 expressing beta-lactamase KPC2, SHV-12, TEM and PFGE cluster 6 isolated from peritoneal fluid of patient by agar dilution method
# Outline: (§1)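 Clinical carbapenem-resistant E. coli isolates from the hospital, February 2005 to October 2008. Carbapenem MICs were determined by agar dilution following CLSI protocols.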
# Escherichia coli [2] = test: Antimicrobial activity against Escherichia coli isolate 360T expressing beta-lactamase KPC2, OXA-9 and PFGE cluster 1 isolated from urine of patient by agar dilution method
# Outline: (§2)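 Transformant strains. Plasmids purified from the clinical isolates were electroporated into E. coli DH10B. Transformants were selected on LB agar with 100 μg/ml ampicillin, and colonies were PCR-screened for blaKPC before susceptibility testing.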
# Escherichia coli [3] = test: Antimicrobial activity against Escherichia coli isolate 157 expressing beta-lactamase KPC2, CTX-M-15, TEM and PFGE cluster 3 isolated from urine of patient by agar dilution method; conditions: isolate 157, Urine
# Outline: (§3)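 Clinical carbapenem-resistant E. coli isolates collected Feb 2005–Oct 2008. Carbapenem MICs determined by agar dilution following CLSI protocols.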
# Escherichia coli [4] = test: Antimicrobial activity against Escherichia coli isolate 157T expressing beta-lactamase KPC2 and PFGE cluster 3 isolated from urine of patient by agar dilution method; outline: as §2
# Escherichia coli [5] = test: Antimicrobial activity against Escherichia coli isolate 386 expressing beta-lactamase KPC2, CTX-M-15, OXA-9, TEM and PFGE cluster 1 isolated from wound of patient by agar dilution method; outline: as §3
# Escherichia coli [6] = test: Antimicrobial activity against Escherichia coli isolate 1679T expressing beta-lactamase KPC2, TEM and PFGE cluster 6 isolated from peritoneal fluid of patient by agar dilution method; outline: as §2
# Escherichia coli [7] = test: Antimicrobial activity against Escherichia coli isolate 329 expressing beta-lactamase KPC2, CTX-M-2, TEM and PFGE cluster 2 isolated from blood of patient by agar dilution method; outline: as §1
# Escherichia coli [8] = test: Antimicrobial activity against Escherichia coli isolate 547 expressing beta-lactamase KPC2, TEM and PFGE cluster 4 isolated from blood of patient by agar dilution method; outline: as §3
# Escherichia coli [9] = test: Antimicrobial activity against Escherichia coli isolate 339 expressing beta-lactamase KPC2, TEM and PFGE cluster 5 isolated from peritoneal fluid of patient by agar dilution method; outline: as §1
# Escherichia coli [10] = test: Antimicrobial activity against Escherichia coli isolate 544 expressing beta-lactamase KPC2, TEM and PFGE cluster 4 isolated from abscess of patient by agar dilution method; outline: as §1
# Escherichia coli [11] = test: Antimicrobial activity against Escherichia coli isolate 329T expressing beta-lactamase KPC2 and PFGE cluster 2 isolated from blood of patient by agar dilution method; outline: as §2
# Escherichia coli [12] = test: Antimicrobial activity against Escherichia coli isolate 543 expressing beta-lactamase KPC2, CTX-M-15, TEM and PFGE cluster 4 isolated from synovial fluid of patient by agar dilution method; outline: as §1
# Escherichia coli [13] = test: Antimicrobial activity against Escherichia coli isolate 540 expressing beta-lactamase KPC2, TEM and PFGE cluster 4 isolated from synovial fluid of patient by agar dilution method; outline: as §1
# Escherichia coli [14] = test: Antimicrobial activity against Escherichia coli isolate 547T expressing beta-lactamase KPC2 and PFGE cluster 4 isolated from blood of patient by agar dilution method; outline: as §2
# Escherichia coli [15] = test: Antimicrobial activity against Escherichia coli isolate 543T expressing beta-lactamase KPC2 and PFGE cluster 4 isolated from synovial fluid of patient by agar dilution method; outline: as §2
# Escherichia coli [16] = test: Antimicrobial activity against Escherichia coli isolate 339T expressing beta-lactamase KPC2 and PFGE cluster 5 isolated from peritoneal fluid of patient by agar dilution method; outline: as §2
# Escherichia coli [17] = test: Antimicrobial activity against Escherichia coli DH10B by Etest; conditions: K-12 DH10B
# Escherichia coli [18] = test: Antimicrobial activity against Escherichia coli isolate 386T expressing beta-lactamase KPC2, OXA-9 and PFGE cluster 1 isolated from wound of patient by agar dilution method; outline: as §2
# Escherichia coli [19] = test: Antimicrobial activity against Escherichia coli isolate 360 expressing beta-lactamase KPC2, CTX-M-15, OXA-9, TEM and PFGE cluster 1 isolated from urine of patient by agar dilution method; conditions: isolate 360, Urine; outline: as §3
SMILES,MIC (Escherichia coli [1]),MIC (Escherichia coli [2]),MIC (Escherichia coli [3]),MIC (Escherichia coli [4]),MIC (Escherichia coli [5]),MIC (Escherichia coli [6]),MIC (Escherichia coli [7]),MIC (Escherichia coli [8]),MIC (Escherichia coli [9]),MIC (Escherichia coli [10]),MIC (Escherichia coli [11]),MIC (Escherichia coli [12]),MIC (Escherichia coli [13]),MIC (Escherichia coli [14]),MIC (Escherichia coli [15]),MIC (Escherichia coli [16]),MIC (Escherichia coli [17]),MIC (Escherichia coli [18]),MIC (Escherichia coli [19])
C[C@@H](O)[C@H]1C(=O)N2C(C(=O)O)=C(S[C@@H]3CN[C@H](C(=O)Nc4cccc(C(=O)O)c4)C3)[C@H](C)[C@H]12,32 µg/mL,1 µg/mL,8 µg/mL,4 µg/mL,8 µg/mL,1 µg/mL,32 µg/mL,8 µg/mL,16 µg/mL,16 µg/mL,4 µg/mL,16 µg/mL,16 µg/mL,0.25 µg/mL,2 µg/mL,4 µg/mL,0.023 µg/mL,1 µg/mL,8 µg/mL
C[C@@H](O)[C@H]1C(=O)N2C(C(=O)O)=C(S[C@@H]3CN[C@H](CNS(N)(=O)=O)C3)[C@H](C)[C@H]12 [DORIPENEM],8 µg/mL,< 0.5 µg/mL,2 µg/mL,1 µg/mL,1 µg/mL,0.5 µg/mL,4 µg/mL,< 0.5 µg/mL,1 µg/mL,1 µg/mL,1 µg/mL,2 µg/mL,1 µg/mL,< 0.5 µg/mL,< 0.5 µg/mL,0.5 µg/mL,< 0.5 µg/mL,< 0.5 µg/mL,1 µg/mL

# From ChEMBL document CHEMBL1671686, “Carbapenem-resistant KPC-2-producing Escherichia coli in a Tel Aviv Medical Center, 2005 to 2008” (2010)
